Measurements: ChEMBL document CHEMBL3286173, “Graphite catalyzed solvent free synthesis of dihydropyrimidin-2(1H)-ones/thiones and their antidiabetic activity” (Bioorg Med Chem Lett, 2014)

Assays:
[1] = biological target: T1, Pancreatic alpha-amylase (Sus scrofa) (UniProt P00690); assay: Inhibition pig alpha-amylase at 50 to 300 ug/ml pretreated for 30 mins followed by addition of 1% starch for 10 mins by spectrometer
T1 sequence (whole entry): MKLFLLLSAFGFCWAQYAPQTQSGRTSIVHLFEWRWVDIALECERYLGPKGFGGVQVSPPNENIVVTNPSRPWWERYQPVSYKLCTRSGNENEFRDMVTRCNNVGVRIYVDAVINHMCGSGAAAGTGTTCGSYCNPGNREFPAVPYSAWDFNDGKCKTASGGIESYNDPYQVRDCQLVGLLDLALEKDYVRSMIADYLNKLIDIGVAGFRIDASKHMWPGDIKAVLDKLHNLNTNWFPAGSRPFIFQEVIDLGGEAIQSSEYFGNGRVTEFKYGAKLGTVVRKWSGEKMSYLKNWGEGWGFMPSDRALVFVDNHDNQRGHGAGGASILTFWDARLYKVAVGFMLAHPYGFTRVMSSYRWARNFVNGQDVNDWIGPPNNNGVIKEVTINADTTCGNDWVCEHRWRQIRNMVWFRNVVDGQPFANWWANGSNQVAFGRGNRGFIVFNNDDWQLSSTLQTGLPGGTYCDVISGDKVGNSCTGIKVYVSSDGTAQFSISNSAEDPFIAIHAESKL
How it was run: (§1)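 PBS containing 1% starch was then added for 10 min at 37°C. The reaction was stopped with DNSA in a boiling bath for 10 min, and OD was read at 540 nm against a 0.2% maltose reference. Acarbose was the positive control. Runs were in triplicate with SD, giving % inhibition relative to an uninhibited control.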

[2] = biological target: T1, Pancreatic alpha-amylase (Sus scrofa); details: 100 mg/ml
[3] = biological target: T1, Pancreatic alpha-amylase (Sus scrofa); assay: Inhibition pig alpha-amylase at 300 ug/ml pretreated for 30 mins followed by addition of 1% starch for 10 mins by spectrometer
How it was run: as §1, with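 “Porcine pancreatic α-amylase (1.28 mg in 25 ml PBS) was preincubated with compounds in methanol (50, 150 or 300 µg/ml) at 37°C for 30 min. PBS” for “PBS”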

inhibition [1]	SMILES	other results
26.5%	CCOC(=O)C1=C(C)NC(=O)NC1c1cccc([N+](=O)[O-])c1 (configuration not stated)	–
0%	CCOC(=O)C1=C(C)NC(=S)N[C@H]1c1cccc(O)c1	–
0%	CCOC(=O)C1=C(C)NC(=O)NC1c1ccccc1 (configuration not stated)	–
0%	CCOC(=O)C1=C(C)NC(=O)NC1c1ccc2c(c1)OCO2 (configuration not stated)	–
0%	CCOC(=O)C1=C(C)NC(=O)NC1c1ccccc1F (configuration not stated)	–
0%	CCOC(=O)C1=C(C)NC(=S)NC1c1cccc(OC)c1 (configuration not stated)	–
–	C[C@H]1O[C@H](O[C@H]2[C@H](O)[C@@H](O)[C@@H](O[C@H]3[C@H](O)[C@@H](O)C(O)O[C@@H]3CO)O[C@@H]2CO)[C@H](O)[C@@H](O)[C@@H]1N[C@H]1C=C(CO)[C@@H](O)[C@H](O)[C@H]1O (some centres not stated)	inhibition [2]: 100%
0%	CCOC(=O)C1=C(C)NC(=O)NC1c1ccc([N+](=O)[O-])cc1 (configuration not stated)	–
66.5%	CCOC(=O)C1=C(C)NC(=S)NC1c1ccc(OC)cc1 (configuration not stated)	–
–	CCOC(=O)C1=C(C)NC(=S)NC1c1ccccc1 (configuration not stated)	inhibition [3]: 97.2%
0%	CCOC(=O)C1=C(C)NC(=O)NC1c1ccc(OC)cc1 (configuration not stated)	–
63.8%	CCOC(=O)C1=C(C)NC(=O)NC1c1ccc(F)cc1 (configuration not stated)	–
